Compounds with a hit are over-represented: about 3.5% of the library has one in this group of screens.
RGS4 act: RGS4 potentiators or activators, primary screen, cell-based, HEK293 M3R inducible RGS4, calcium flux | carbachol calcium flux Fluo4; active compounds read low | B-score at 10 µM | hit rate 0.92% among 310,000;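 active = B-score of the integrated calcium signal more than 4 SD below the library mean, with starting fluorescence not abnormally high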;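 note: negative B-score means reduced calcium response which marks RGS4 activation or potentiation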
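Assay system: Inducible-RGS4 HEK293 cells carrying M3 receptor | Schedule: Compound preincubation 20 min at room temperature before agonist | Signal: Kinetic calcium fluorescence imaging with Fluo4-AM dye, 2 µM | Read-out basis: B score from integrated fluorescence ratio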
MrgX1 agonist: agonists of human MrgX1 receptor, primary screen, HEK293 cells, Fluo-4 calcium flux. Fluo-4 calcium fluorescence, agonist mode; active compounds read high. hit rate 0.44% among 310,000. B-score at 10 µM. Mas-related G-protein coupled receptor member X1 (Homo sapiens), Q96LB2;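 active = calcium response B-score plate-corrected fluorescence ratio at least 3 library SD, with starting fluorescence B-score inside 5 SD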
Target sequence (Q96LB2 whole entry, looked up): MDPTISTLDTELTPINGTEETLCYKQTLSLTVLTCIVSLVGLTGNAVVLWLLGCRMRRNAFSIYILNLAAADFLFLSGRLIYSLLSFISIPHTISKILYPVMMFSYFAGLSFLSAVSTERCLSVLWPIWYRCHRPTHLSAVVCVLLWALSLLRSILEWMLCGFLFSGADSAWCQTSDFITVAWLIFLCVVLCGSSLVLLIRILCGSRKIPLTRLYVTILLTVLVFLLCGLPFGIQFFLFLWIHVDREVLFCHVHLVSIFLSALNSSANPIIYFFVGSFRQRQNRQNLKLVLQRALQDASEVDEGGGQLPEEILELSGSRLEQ
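Material: MrgX1-expressing HEK293 cells / Dosing: compound as first of three additions / Incubation: overnight seeding, then 1 h dark dye loading / Signal: Fluo-4 NW calcium fluorescence / Evaluation: B-scored fluorescence response ratio / Benchmarks: positive and negative control wells on each plate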
RGS4 inh: RGS4 inhibitors, primary screen, cell-based, HEK293 M3R inducible RGS4, calcium flux; Regulator of G-protein signaling 4 (Homo sapiens), P49798; Fluo-4 calcium flux; active compounds read high; triggered by carbachol at its EC20; B-score at 10 µM; hit rate 0.45% among 310,000; AID 463165, 2010;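 active = B-score, a plate-corrected calcium signal, over three deviations above library mean, with baseline fluorescence within five deviations of library mean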;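 note: RGS4 expression induced by doxycycline in cells with stable M3 receptor; B-score is computed from the integrated fluorescence ratio over baseline after carbachol; higher B-score means a larger calcium signal and so more RGS4 inhibition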
Target sequence (P49798 whole entry, looked up): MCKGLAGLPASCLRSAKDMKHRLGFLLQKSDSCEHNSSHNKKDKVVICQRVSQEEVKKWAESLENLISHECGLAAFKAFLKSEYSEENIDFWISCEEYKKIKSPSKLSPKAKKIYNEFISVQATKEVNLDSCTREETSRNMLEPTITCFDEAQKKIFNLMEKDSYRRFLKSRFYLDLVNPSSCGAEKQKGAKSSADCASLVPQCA
MrgX1 allo act: positive allosteric modulators of MrgX1, primary screen, HEK293 cells, Fluo-4 calcium flux; hit rate 0.63% among 310,000; Mas-related G-protein coupled receptor member X1 (Homo sapiens), Q96LB2; FDSS; active compounds read high; B-score at 10 µM;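 active = plate-corrected calcium response at least 3 library SD above typical, normal starting fluorescence, not activating the receptor alone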;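 note: compound read alongside a low EC10 to EC30 dose of BAM8-22 agonist; peak minus trough fluorescence over baseline measured at the second addition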
MrgX1 antag: antagonists of human MrgX1 receptor, primary screen, HEK293 cells, Fluo-4 calcium flux | hit rate 1.3% among 310,000 | BAM8-22 antagonism; active compounds read low | AID 588676, 2011 | Mas-related G-protein coupled receptor member X1 (Homo sapiens), Q96LB2 | B-score at 10 µM;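 active = calcium-response B-score plate-corrected more than 3 library SD below zero, starting fluorescence within 5 deviations, no agonist response on first addition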;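 note: peak minus trough fluorescence over baseline after final BAM8-22 challenge near maximal dose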
Of the large screens only hits and unclear results are named; the others gave an inactive call.

C=CCn1c(O)c(C(CC)=Nc2cccc(C(F)(F)F)c2)c(=O)[nH]c1=O	none
c1ccc2cc(C3N4CCCN34)ccc2c1 (stereo unspecified)	none
CC(=O)c1ccc2c(c1)C1C(Cl)C(Sc3ccccc3[N+](=O)[O-])CC1C(c1ccccc1[N+](=O)[O-])N2 (stereo unspecified)	RGS4 act -7.9
CN(CCc1ccccc1)Cc1c[nH]c2ccccc12	none
CCOc1cc2c(cc1OCC)-n1cccc1C(c1cc(C)c(OC)cc1C)NC2 (stereo unspecified)	MrgX1 antag -4.9
COc1ccccc1/C=N/N=C(/N)N[N+](=O)[O-]	MrgX1 antag -7.7
C[C@H]1CCC[C@H](O)CCCCCc2cc(O)cc(O)c2C(=O)O1	none
C[N+]12CCC(CC1)C(C(O)(c1ccccc1)c1cccs1)C2 (stereo unspecified)	RGS4 act -7.7
O=C1NC(=O)C(=Cc2ccc(Oc3ccc([N+](=O)[O-])cc3)cc2)C(=O)N1	MrgX1 allo act 7
O=[N+]([O-])c1ccc(N2CCNCC2)cc1N1CCCCCC1	MrgX1 allo act 11
C[N+](C)(N)CCOC(=O)C(O)(c1ccccc1)C1CCCCC1 (stereo unspecified)	RGS4 act -8.2
Cc1cc(C=O)c(C)n1C1CC1	none
O=C(Nc1ccccc1)OC1CN=C(N[N+](=O)[O-])NC1 (stereo unspecified)	MrgX1 antag -5.7
Cc1ccc(C[n+]2c(-c3ccc(C)cc3)cc(-c3ccc(C)cc3)cc2-c2ccc(C)cc2)cc1	RGS4 act -7.2, MrgX1 antag -13
CC1=C(C/C(C)=C/c2ccccc2)/C(=C/CO)[C@H](O)[C@](C)(O)C12CC2	none
Oc1ccc(-[n+]2c(-c3ccccc3)cc(-c3ccccc3)cc2-c2ccccc2)cc1	RGS4 act -7.2, MrgX1 allo act 12, MrgX1 antag -7.9
O=C(c1ccc2c(c1)N(Cc1ccccc1)CCS2)N1CCC2(CC1)OCCO2	none
O=C([O-])c1ccc(-[n+]2c(-c3ccccc3)cc(-c3ccccc3)cc2-c2ccccc2)cc1	none
CN1OCC2Cn3c(nc4ccccc43)C21 (stereo unspecified)	none (no result: RGS4 act, RGS4 inh)
COc1ccc(CCNCc2cccn2C)cc1OC	none
CCN(CC)S(=O)(=O)c1ccc(NN=C(C#N)C#N)cc1	MrgX1 antag -7.4
O=C(O)[C@H]1NC[C@H]2C[C@H]21	none
Cc1ccc(NP(=O)(Oc2ccccc2F)Oc2ccccc2F)cc1C	none
COc1cccc(OP(=O)(Nc2ccccc2)Oc2cccc(OC)c2)c1	RGS4 act -9.9
CC12CN3CC(C)(CN(C1)C3c1cccs1)C2=O (stereo unspecified)	none
O=C1NC(=O)C(=Cc2ccc(N3CCOCC3)o2)C(=O)N1	RGS4 act -7.6
CN1CCN(c2ccc([N+](=O)[O-])c(N3CCCCC3)c2)CC1	none
Cn1c(O)c(C=NC2CCCCCC2)c(=O)[nH]c1=S	MrgX1 antag -6.4
O=C(c1ccccc1)C(CN1CCCC1)c1ccccc1 (stereo unspecified)	RGS4 act -8.4
O=C(O)c1cc[c]([Hg][Cl])cc1	MrgX1 allo act 13 (no result: RGS4 act, RGS4 inh)
CCCCCCOc1ccc(CN2CCN(CC)CC2)cc1	RGS4 act -7.1
CC(=NCc1cccnc1)c1c(O)n(-c2ccc(Cl)cc2)c(=O)[nH]c1=O	none
O=C1NC(=O)C(=Cc2ccc3c(c2)OCO3)C(=O)N1	none
COc1ccc(N2C(=O)/C(=C/c3ccc(N(C)C)o3)C(=O)NC2=S)cc1	none
O=[N+]([O-])c1ccc(-[n+]2c(-c3ccccc3)cc(-c3ccccc3)cc2-c2ccccc2)cc1	MrgX1 allo act 8.4
O=P1(N(CCCl)CCCl)NCCCO1 (stereo unspecified)	none
CN1CCN(Cc2cc(C(C)(C)C)c(O)c(C(C)(C)C)c2)CC1	MrgX1 antag -5.2
CCN1CCN(Cc2ccc(OC(F)(F)F)cc2)CC1	none
N/C(=N\N=C\c1ccc(O)cc1O)N[N+](=O)[O-]	none
Oc1ccc(C(=C(Cl)Cl)c2ccc(O)cc2)cc1	none
Cc1ccccc1N1CCN(C2CCCN(C(=O)COc3ccccc3)C2)CC1 (stereo unspecified)	none
O=P(Nc1cccnc1)(Oc1ccccc1Cl)Oc1ccccc1Cl	RGS4 act -8.4
O=C(c1ccc(Cl)cc1)C1CCCN(Cc2cccc3cccnc23)C1 (stereo unspecified)	RGS4 act -7.1
CCOC(=O)C1=C(N)OC2=C(C(=O)CCC2)C12C(=O)N(C)c1ccccc12 (stereo unspecified)	none
CCN(CC)c1ccc(/C=C2\C(=O)NC(=S)N(c3ccc(OC)cc3OC)C2=O)o1	RGS4 act -7.2
O=C(O)c1ccc(NC(=O)N2C[C@H]3C[C@@H](C2)c2cccc(=O)n2C3)cc1	RGS4 act -10
Cc1cccc(NP(=O)(Oc2ccccc2F)Oc2ccccc2F)c1	RGS4 act -7.8
Cc1cc(OC(=O)c2cccs2)c2c3c(c(=O)oc2c1)CCCC3	RGS4 act -7.3
CN1CCN(c2ccc([N+](=O)[O-])c3no[n+]([O-])c23)CC1	RGS4 act -8.2
CCC(CC)NC1CCCCC1OC (stereo unspecified)	none
O=C(c1ccc(N2CC3CC(C2)c2cccc(=O)n2C3)c([N+](=O)[O-])c1)N1CCCCC1 (stereo unspecified)	none
O=P(C(c1c[nH]c2ccccc12)N1CCOCC1)(N1CCOCC1)N1CCOCC1 (stereo unspecified)	none
COc1cc(C(O)CNC(C)C)cc(F)c1OC (stereo unspecified)	none
O=c1c2ccccc2nc(CNCc2ccco2)n1-c1ccc(F)cc1	none
O=C1NC(=S)N(c2ccccc2)C(=O)C1C(c1ccncc1)C1C(=O)NC(=S)N(c2ccccc2)C1=O (stereo unspecified)	MrgX1 antag -7.6
CC(C)CCNC(=O)c1c(N)n(Cc2ccc3c(c2)OCO3)c2nc3ccccc3nc12	none
c1ccc(CNCCc2ccc3c(c2)OCO3)nc1	none
Cn1c(O)c(/C=C2\N=c3ccccc3=C2CCNC(=S)NC2CC2)c(=O)n(C)c1=O	none
COc1ccc(C(=O)N2CCOCC2)cc1S(=O)(=O)N1CCC(C)CC1	none
Cn1c(O)c(C=NC2CCN(Cc3ccccc3)CC2)c(=O)[nH]c1=O	none
CC/C(=N\N1CCCCCC1)c1c(O)n(-c2ccc(C)cc2)c(=O)[nH]c1=O	MrgX1 allo act 11
Nc1ccccc1C(=O)OCC(=O)c1ccc2c(c1)OCCO2	none
C=C1[C@H]2C[C@H]3[C@H]4N5C[C@]6(C)CCC[C@]47[C@H]([C@H]2O)[C@]3(C[C@]5(O)[C@H]67)[C@@H]1O	none
CCOC(=O)C1(CCc2ccccc2)CCN(Cc2cccc3c2OCO3)CC1	RGS4 act -7.5
